Results on four molecules are retold here after ChEMBL document CHEMBL2169769, “Synthesis and biological characterization of protease-activated prodrugs of doxazolidine” (J Med Chem, 2012).

What is called kcat is the number of substrate molecules converted per active site and unit of time at saturation. As usually defined, the Km is the substrate concentration at which the rate is half of its maximum. What is called Vmax is the top rate of the reaction or transport when substrate is in excess. What is called IC50 is the point on the concentration scale where inhibition reaches its midpoint.

Calls of active or inactive are those of the source. No cut-off for these calls is given here.

Data set [1] relates to COc1cccc2c1C(=O)c1c(O)c3c(c(O)c1C2=O)C[C@@](O)(C(=O)CO)C[C@@H]3O[C@H]1C[C@H]2[C@H](OCN2C(=O)OCc2ccc(NC(=O)[C@H](CCCCN)NC(=O)[C@H](Cc3ccccc3)NC(=O)[C@@H](C)NC(=O)CNC(C)=O)cc2)[C@H](C)O1. The experiment in a line: Activity of human cathepsin B assessed as enzyme catalytic turnover for compound hydrolysis at 50 uM at pH 6.5 in PBS buffer containing 10 mM N-acetylcysteine by RP-HPLC. The procedure, abridged: (§1)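 Michaelis-Menten kinetics, substrate 10–400 µM at 37 °C. Plasmin: 0.2 U, PBS pH 7.4, 4 min. Cathepsin B: 0.08 U, PBS-NAC pH 6.5, 20 min. Quenched with equal volume ethanol, −20 °C ≥2 h, centrifuged, supernatant RP-HPLC at 480 nm. Rates (µM/min) fit by non-linear least squares; triplicates.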

The test system is the same in data set [2]. The experiment in a line: Activity of human cathepsin B assessed as compound hydrolysis at 50 uM at pH 6.5 in PBS buffer containing 10 mM N-acetylcysteine by RP-HPLC. The procedure, abridged:
as §1

Data set [3] has as its system MCF7. The experiment in a line: Cytotoxicity against human MCF7 cells incubated for 3 hrs measured after 3 to 4 hrs in absence of plasmin. Format: functional, cell-based.
Data set [4] relates to MIA PaCa-2. The data set is described as follows: Cytotoxicity against human MIAPaCa2 cells incubated for 3 hrs measured after 3 to 4 hrs in absence of plasmin. It is filed as functional, cell-based.
Data set [5] relates to MIA PaCa-2. The data set is described as follows: Cytotoxicity against human MIAPaCa2 cells incubated for 3 hrs measured after 3 to 4 hrs in presence of plasmin. It is filed as functional, cell-based.
Data set [6] concerns MCF7. The experiment in a line: Cytotoxicity against human MCF7 cells incubated for 3 hrs measured after 3 to 4 hrs in presence of plasmin. It is filed as functional, cell-based.
Data set [7] can be described thus: Prodrug conversion assessed as release of human plasmin induced active dozax at 50 uM pH 7.4 in PBS by RP-HPLC. Format: ADME. The conditions noted are these: buffer, pH 7.4, 50 µM. The procedure, abridged: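 50 µM prodrug with 1.2 µg/mL human plasmin in PBS pH 7.4 at 37 °C. Samples taken over time, ethanol-quenched, analysed by RP-HPLC at 480 nm for prodrug and dox; repeated runs fit to single-exponential association model.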

Data set [8] is described as follows: Prodrug conversion assessed as release of active dozax in absence of plasmin at 50 uM pH 7.4 in PBS by RP-HPLC. Format: ADME. The note with it: buffer, pH 7.4, 50 µM. The procedure, abridged: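 Enzyme-free control: 50 µM prodrug in PBS at 37 °C over 24 h, RP-HPLC monitoring dox at 480 nm.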
Substrate in data set [9]: COc1cccc2c1C(=O)c1c(O)c3c(c(O)c1C2=O)C[C@@](O)(C(=O)CO)C[C@@H]3O[C@H]1C[C@H]2[C@H](OCN2C(=O)OCc2ccc(NC(=O)[C@H](CCCCN)NC(=O)[C@H](Cc3ccccc3)NC(=O)[C@@H](C)NC(=O)CNC(C)=O)cc2)[C@H](C)O1
The data set is described as follows: Activity of human plasmin assessed as enzyme catalytic turnover for compound hydrolysis at 50 uM at pH 7.4 in PBS buffer by RP-HPLC. The procedure, abridged:
as §1

Substrate in data set [10]: COc1cccc2c1C(=O)c1c(O)c3c(c(O)c1C2=O)C[C@@](O)(C(=O)CO)C[C@@H]3O[C@H]1C[C@H]2[C@H](OCN2C(=O)OCc2ccc(NC(=O)[C@H](CCCCN)NC(=O)[C@H](Cc3ccccc3)NC(=O)[C@@H](C)NC(=O)CNC(C)=O)cc2)[C@H](C)O1
The experiment in a line: Activity of human plasmin assessed as compound hydrolysis at 50 uM at pH 7.4 in PBS buffer by RP-HPLC. In short, it runs like this: as §1

In the case of “Cathepsin B (Homo sapiens) (from UniProt P07858)”, the kcat in data set [1] was found to be 0.49 s⁻¹. Moreover, in data set [2], the Km stood at 108 µM and the Vmax came out at 1.32 µM/min.

Consider `COc1cccc2c1C(=O)c1c(O)c3c(c(O)c1C2=O)C[C@@](O)(C(=O)CO)C[C@@H]3O[C@H]1C[C@H](NC(=O)OCc2ccc(NC(=O)[C@H](CCCCN)NC(=O)[C@H](Cc3ccccc3)NC(=O)[C@@H](C)N)cc2)[C@H](O)[C@H](C)O1`, for which, in data set [3], the IC50 was under 1 µM. In data set [4], the pIC50 entry was “inactive”.

Regarding `COc1cccc2c1C(=O)c1c(O)c3c(c(O)c1C2=O)C[C@@](O)(C(=O)CO)C[C@@H]3O[C@H]1C[C@H]2[C@H](OCN2C(=O)OCc2ccc(NC(=O)[C@H](CCCCN)NC(=O)[C@H](Cc3ccccc3)NC(=O)[C@@H](C)N)cc2)[C@H](C)O1.O=P(O)(O)O`, the result in data set [5] and in [6] was Active. In addition, the pIC50 result in data set [3] and in [4] was “Active” in each case. Further, the Drug metabolism result in data set [7] is reported as “Active”. In addition, the Stability result in data set [8] was “Stable”.

B1: Plasminogen (Homo sapiens), P00747 (protein)
chain: MEHKEVVLLLLLFLKSGQGEPLDDYVNTQGASLFSVTKKQLGAGSIEECAAKCEEDEEFTCRAFQYHSKEQQCVIMAENRKSSIIIRMRDVVLFEKKVYLSECKTGNGKNYRGTMSKTKNGITCQKWSSTSPHRPRFSPATHPSEGLEENYCRNPDNDPQGPWCYTTDPEKRYDYCDILECEEECMHCSGENYDGKISKTMSGLECQAWDSQSPHAHGYIPSKFPNKNLKKNYCRNPDRELRPWCFTTDPNKRWELCDIPRCTTPPPSSGPTYQCLKGTGENYRGNVAVTVSGHTCQHWSAQTPHTHNRTPENFPCKNLDENYCRNPDGKRAPWCHTTNSQVRWEYCKIPSCDSSPVSTEQLAPTAPPELTPVVQDCYHGDGQSYRGTSSTTTTGKKCQSWSSMTPHRHQKTPENYPNAGLTMNYCRNPDADKGPWCFTTDPSVRWEYCNLKKCSGTEASVVAPPPVVLLPDVETPSEEDCMFGNGKGYRGKRATTVTGTPCQDWAAQEPHRHSIFTPETNPRAGLEKNYCRNPDGDVGGPWCYTTNPRKLYDYCDVPQCAAPSFDCGKPQVEPKKCPGRVVGGCVAHPHSWPWQVSLRTRFGMHFCGGTLISPEWVLTAAHCLEKSPRPSSYKVILGAHQEVNLEPHVQEIEVSRLFLEPTRKDIALLKLSSPAVITDKVIPACLPSPNYVVADRTECFITGWGETQGTFGAGLLKEAQLPVIENKVCNRYEFLNGRVQSTELCAGHLAGGTDSCQGDSGGPLVCFEKDKYILQGVTSWGLGCARPNKPGVYVRVSRFVTWIEGVMRNN
Take B1: the kcat in data set [9] was found to be 2.45 s⁻¹. Further, in [10], the Km worked out at 171 µM and the Vmax was 3.76 µM/min.
